# Measurements collected from several papers.
# Lines come from different studies, so protocols differ.
SMILES,species,medium,route,dose,setting,AUC(0-inf)
COc1nc(-c2cc(C)c(N[C@@H](C)c3cc(F)cc(F)c3)nn2)ccc1-n1cnc(C)c1,male Sprague-Dawley rat,plasma,oral,5 mg/kg,single dose,31900 ng·h/mL
COc1cc2c3c(n(CCCN4CCOCC4)c(=O)c2cc1OC)-c1cc2c(cc1C3=O)OCO2,male Fischer 344 rat,plasma,intravenous,12 mg/m²,single dose,232 ng·h/mL
COc1ccc(C(C)=O)c(O)c1,male Sprague-Dawley rat,plasma,oral,100 mg/kg,,38600 ng·h/mL
CCc1cc(OC)c2nccc(N3CCc4c(cc(Cn5ccnc5)cc4-c4cn(C)nc4C(F)(F)F)C3=O)c2c1,male Sprague-Dawley rat,plasma,oral,50 mg/kg,,10300 ng·h/mL
Cc1c(-c2ccccc2)cccc1N1C(=O)c2cc(CN[C@H](C(=O)O)C(C)O)c(OCc3cccc(C#N)c3)cc2C1=O (stereo partly drawn),Sprague-Dawley rat,plasma,intravenous,5 mg/kg,,3260 ng·h/mL
O=C(Nc1cc(F)c(F)c(F)c1)c1ccc(F)c(S(=O)(=O)NCc2cccc(B(O)O)c2)c1,male Sprague-Dawley rat,plasma,oral,20 mg/kg,,37.6 ng·h/mL
CCOC(=O)[C@@]12C[C@@H]1[C@@H](n1ccc3c(NC)nc(C#Cc4ccc(Cl)s4)nc31)[C@H](O)[C@@H]2O,male Sprague-Dawley rat,plasma,oral,10 mg/kg,,371 ng·h/mL
O=C(Nc1ccc(-c2nc(-c3ccc(Cl)cc3)no2)cc1)C1CC(=O)N(Cc2ccco2)C1 (stereo not drawn),male Wistar rat,brain,intraperitoneal,10 mg/kg,,12500 ng·h/mL
Oc1c(Br)cc(Cl)c2cccnc12,Sprague-Dawley rat,plasma,intravenous,2 mg/kg,,1200 ng·h/mL
Oc1cc(O)cc(-c2cc3ccc(O)cc3o2)c1,male rat,plasma,intravenous,5 mg/kg,,932 ng·h/mL
COc1ccc2c(Cc3ccccc3F)c3n(c(=O)c2c1OC)CCc1cc2c(cc1-3)OCO2,rat,plasma,intravenous,5 mg/kg,,22700 ng·h/mL
CCc1cc(C(=O)NC)c2nccc(N3CCc4c(cc(Cn5ccnc5)cc4-c4cn(C)nc4C(F)(F)F)C3=O)c2c1,male Sprague-Dawley rat,plasma,oral,50 mg/kg,single dose,11100 ng·h/mL
COCCOC(=O)C1=C(C)NC(C)=C(C(=O)OC(C)C)C1c1cccc([N+](=O)[O-])c1 (stereo not drawn),male Sprague-Dawley rat,plasma,oral,12 mg/kg,,502 ng·h/mL
COc1ccc2c(Cc3ccccc3F)c3[n+](cc2c1OC)CCc1cc2c(cc1-3)OCO2.[Br-],rat,plasma,intravenous,5 mg/kg,,125 ng·h/mL
CNC(=O)c1c(C)oc2cc(Oc3ncnc4cc(OC)c(OC)cc34)ccc12,Sprague-Dawley rat,plasma,oral,1 mg/kg,single dose,6270 ng·h/mL
